According to ChEMBL document CHEMBL1806460, “Synthesis of rotenoid derivatives with cytotoxic and topoisomerase II inhibitory activities” (Bioorg Med Chem Lett, 2011):

Tests used:
KB = assay: Cytotoxicity against human KB cells after 3 days by MTT assay; type: functional, cell-based; conditions: 72 h
Outline: (§1)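 Cells were cultured per supplier instructions at 2–4 × 10⁴ cells/well in medium with 10% (v/v) FBS, overnight at 37 °C under 5% CO₂. Compounds were then added, and after 3 days MTT was added to 0.5 mg/mL final for 4 h. Medium was replaced for solubilization with glycine pH 10.5. Doxorubicin was the positive control, and IC₅₀ values were derived.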

Nucleic Acid [1] = assay: Binding affinity to calf thymus DNA assessed as increase in melting temperature (reference value: 56.4 degC); type: nucleic-acid assay; conditions: Bos taurus
SW-620 = assay: Cytotoxicity against human SW620 cells after 3 days by MTT assay; type: functional, cell-based; conditions: SW-620, 72 h; outline: as §1
BT-474 = assay: Cytotoxicity against human BT474 cells after 3 days by MTT assay; type: functional, cell-based; conditions: BT-474, 72 h; outline: as §1
[2] = biological target: DNA topoisomerase 2-alpha (Homo sapiens) (UniProt P11388); assay: Inhibition of human topoisomerase 2alpha-mediated relaxation of supercoiled pBR322 at 100 uM after 30 mins by electrophoresis analysis
Sequence of DNA topoisomerase 2-alpha (Homo sapiens) (P11388 whole entry): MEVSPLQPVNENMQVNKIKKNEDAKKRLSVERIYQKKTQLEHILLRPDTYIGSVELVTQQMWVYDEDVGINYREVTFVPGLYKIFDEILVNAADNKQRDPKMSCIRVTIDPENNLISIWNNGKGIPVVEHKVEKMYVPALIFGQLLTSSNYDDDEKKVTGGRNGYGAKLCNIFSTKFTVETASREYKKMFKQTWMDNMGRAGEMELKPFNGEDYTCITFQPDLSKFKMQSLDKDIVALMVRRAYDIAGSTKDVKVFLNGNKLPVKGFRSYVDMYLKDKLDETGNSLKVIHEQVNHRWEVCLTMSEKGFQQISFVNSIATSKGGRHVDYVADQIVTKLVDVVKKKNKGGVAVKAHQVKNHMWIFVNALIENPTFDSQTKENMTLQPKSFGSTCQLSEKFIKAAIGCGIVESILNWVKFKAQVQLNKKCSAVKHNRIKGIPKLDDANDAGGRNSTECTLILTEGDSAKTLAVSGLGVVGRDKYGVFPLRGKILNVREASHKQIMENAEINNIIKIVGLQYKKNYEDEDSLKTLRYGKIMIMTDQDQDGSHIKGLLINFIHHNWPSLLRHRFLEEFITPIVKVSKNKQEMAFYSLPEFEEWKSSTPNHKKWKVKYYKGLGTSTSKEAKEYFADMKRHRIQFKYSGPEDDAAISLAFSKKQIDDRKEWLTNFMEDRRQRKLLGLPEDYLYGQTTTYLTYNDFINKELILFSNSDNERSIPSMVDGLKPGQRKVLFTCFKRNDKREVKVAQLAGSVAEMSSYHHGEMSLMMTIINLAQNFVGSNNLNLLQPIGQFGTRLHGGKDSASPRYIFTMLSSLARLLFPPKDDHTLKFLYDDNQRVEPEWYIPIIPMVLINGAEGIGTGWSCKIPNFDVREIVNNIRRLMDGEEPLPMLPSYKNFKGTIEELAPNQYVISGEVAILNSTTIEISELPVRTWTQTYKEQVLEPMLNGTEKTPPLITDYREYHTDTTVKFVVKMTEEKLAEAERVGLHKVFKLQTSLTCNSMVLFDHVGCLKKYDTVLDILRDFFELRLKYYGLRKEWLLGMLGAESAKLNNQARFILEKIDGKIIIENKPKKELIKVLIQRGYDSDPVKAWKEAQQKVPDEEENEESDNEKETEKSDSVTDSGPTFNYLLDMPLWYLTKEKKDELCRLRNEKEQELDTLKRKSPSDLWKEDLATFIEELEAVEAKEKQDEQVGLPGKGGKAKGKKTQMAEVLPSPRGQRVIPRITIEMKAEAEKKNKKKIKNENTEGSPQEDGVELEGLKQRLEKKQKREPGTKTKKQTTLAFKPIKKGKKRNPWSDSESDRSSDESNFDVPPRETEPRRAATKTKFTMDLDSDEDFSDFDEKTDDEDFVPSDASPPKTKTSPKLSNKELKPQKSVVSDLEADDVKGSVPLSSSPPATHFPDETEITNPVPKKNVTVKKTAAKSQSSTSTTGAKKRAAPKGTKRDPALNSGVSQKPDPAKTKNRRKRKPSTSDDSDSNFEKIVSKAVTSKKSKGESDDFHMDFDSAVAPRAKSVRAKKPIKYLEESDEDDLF

[3] = Cytotoxicity against human ChaGo cells after 3 days by MTT assay; type: functional, cell-based; conditions: 72 h; outline: as §1
NCI-H187 = assay: Cytotoxicity against human NCI-H187 cells after 3 days by MTT assay; type: functional, cell-based; conditions: NCI-H187, 72 h; outline: as §1
MCF7 = assay: Cytotoxicity against human MCF7 cells after 3 days by MTT assay; type: functional, cell-based; conditions: MCF7, 72 h; outline: as §1
[4] = Cytotoxicity against human KATO cells after 3 days by MTT assay; type: functional, cell-based; conditions: 72 h; outline: as §1
HepG2 = assay: Cytotoxicity against human HepG2 cells after 3 days by MTT assay; type: functional, cell-based; conditions: HepG2, 72 h; outline: as §1
Nucleic Acid [5] = assay: Binding affinity to calf thymus DNA assessed as change in melting temperature; type: nucleic-acid assay; conditions: Bos taurus
[6] = biological target: DNA topoisomerase 2-alpha (Homo sapiens) (UniProt P11388); assay: Inhibition of human topoisomerase 2alpha-mediated relaxation of supercoiled pBR322 at 20 uM after 30 mins by electrophoresis analysis

Compound | Tm (Nucleic Acid [1]) [°C] | inhibition [2] [%] | ΔTm (Nucleic Acid [5]) [°C] | inhibition [6] [%] | IC50 (KB) [µM] | IC50 (SW-620) [µM] | IC50 (BT-474) [µM] | IC50 [3] [µM] | IC50 (NCI-H187) [µM] | IC50 (MCF7) [µM] | IC50 [4] [µM] | IC50 (HepG2) [µM]
COc1cc(OCC(O)CN(CCO)CCO)c2c(c1)O[C@@H]1COc3cc(OC)c(OC)cc3[C@]1(O)C2=O (stereo not given in full) | – | 49.1 | – | – | > 100 | > 100 | > 100 | > 100 | > 100 | > 100 | > 100 | > 100
COc1cc(OCC(O)CNCCN2CCOCC2)c2c(c1)O[C@@H]1COc3cc(OC)c(OC)cc3[C@]1(O)C2=O (mixture of isomers) | 66.1 | 77.1 | 8.8 | – | 26.3 | 0.54 | 0.45 | 40.2 | 4.7 | 36.8 | 1.94 | 0.56
COc1cc(OCC(O)CN2CCC(=O)CC2)c2c(c1)O[C@@H]1COc3cc(OC)c(OC)cc3[C@]1(O)C2=O (mixture of isomers) | – | 54.2 | – | – | > 100 | > 100 | > 100 | > 100 | > 100 | 48.6 | > 100 | > 100
COc1cc(OCC(O)CNCc2ccccc2)c2c(c1)O[C@@H]1COc3cc(OC)c(OC)cc3[C@]1(O)C2=O (mixture of isomers) | 68 | 81.7 | 10.7 | – | 32.3 | 0.59 | 0.62 | 31 | 35.5 | 34.6 | 0.67 | 0.72
COc1cc(OCC(O)CNCCc2ccccc2)c2c(c1)O[C@@H]1COc3cc(OC)c(OC)cc3[C@]1(O)C2=O (mixture of isomers) | – | 66.7 | – | – | 23.5 | > 100 | > 100 | > 100 | 13.6 | 3.05 | > 100 | > 100
COc1cc(OCC(O)CNCC(O)c2ccccc2)c2c(c1)O[C@@H]1COc3cc(OC)c(OC)cc3[C@]1(O)C2=O (mixture of isomers) | – | 60.4 | – | – | 46.4 | > 100 | > 100 | > 100 | 22.1 | – | > 100 | > 100
COc1cccc2c1C(=O)c1c(O)c3c(c(O)c1C2=O)C[C@@](O)(C(=O)CO)C[C@@H]3O[C@H]1C[C@H](N)[C@H](O)[C@H](C)O1 [DOXORUBICIN] | – | 72.1 | – | – | 2.01 | 0.23 | 0.07 | 0.83 | 0.03 | – | 0.33 | 0.26

The next lines start with results.

Tm (Nucleic Acid [1]) [°C] | inhibition [2] [%] | ΔTm (Nucleic Acid [5]) [°C] | inhibition [6] [%] | Compound | IC50 (KB) [µM] | IC50 (SW-620) [µM] | IC50 (BT-474) [µM] | IC50 [3] [µM] | IC50 (NCI-H187) [µM] | IC50 (MCF7) [µM] | IC50 [4] [µM] | IC50 (HepG2) [µM]
57.3 | 72.1 | – | – | COc1cc(O)c2c(c1)O[C@@H]1COc3cc(OC)c(OC)cc3[C@]1(O)C2=O | 13.3 | > 100 | > 100 | > 100 | 3.12 | 23.7 | > 100 | > 100
59.3 | 68.3 | 2 | – | COc1cc(OCC2CO2)c2c(c1)O[C@@H]1COc3cc(OC)c(OC)cc3[C@]1(O)C2=O (mixture of isomers) | 32.9 | 0.38 | 0.45 | 0.57 | 27.8 | 5.63 | 0.63 | 0.55
– | 58.3 | – | – | COc1cc(OCC(O)CCl)c2c(c1)O[C@@H]1COc3cc(OC)c(OC)cc3[C@]1(O)C2=O (mixture of isomers) | 14.8 | 1.09 | 1.57 | > 100 | 6.61 | 24.9 | 1.09 | 0.81
– | 38.8 | – | – | COc1cc(OCC(O)CO)c2c(c1)O[C@@H]1COc3cc(OC)c(OC)cc3[C@]1(O)C2=O (mixture of isomers) | 13.4 | 8.04 | > 100 | > 100 | 13.9 | > 100 | > 100 | > 100
– | 58.4 | – | – | COCC(O)COc1cc(OC)cc2c1C(=O)[C@@]1(O)c3cc(OC)c(OC)cc3OC[C@H]1O2 (mixture of isomers) | 46.9 | > 100 | > 100 | > 100 | 11.7 | > 100 | > 100 | > 100
65.1 | 93.5 | 7.8 | 47.1 | COc1cc(OCC(O)CN2CCOCC2)c2c(c1)O[C@@H]1COc3cc(OC)c(OC)cc3[C@]1(O)C2=O (mixture of isomers) | 26.5 | 0.73 | 0.34 | 0.61 | 2.93 | 31.7 | > 100 | 0.61
